Reference: paper PMC7104935 (Asian Pacific Journal of Tropical Medicine, 2015)
≈ marks a conversion by molar mass, not a printed value. Where “and” joins values, the source holds several entries; their conditions need not be identical. Equal values may be shown once. Entries after “also recorded” stand apart in the source; their conditions may differ. Where a name gives a salt, the structure may show the parent alone. Read-outs that look alike come from different tables or passages of the source. Marks after values point to notes of the source that are not given here.

How the values were obtained:
[1] = system: mouse hepatitis virus (MHV); experiment: microbe, parasite or virus in culture; assay type: cell-based, murine coronavirus; conditions: for IC50: read-out: IC50 against MHV
in vitro = conditions: mouse
[2] = MTT cell viability and proliferation assay, BHK-21 cells; assay type: cell-based, baby hamster; conditions: hamster, BHK-21 cells (monolayers)
Method in brief: (§1)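 BHK-21 monolayers were exposed to test compound for 48 h at 37 °C, 5% CO2, at the concentrations used in neutralization tests. MTT was added for 4 h, then 100 g/L SDS in 0.01 mol/L HCl overnight in the dark at room temperature. OD was read at 570 nm. Inhibition rate was taken relative to solvent-treated cells, and CC50 came from the concentration plot. Experiments were repeated; mean and standard deviation reported.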

HSV-1 = conditions: cited from earlier work
[3] = system: DENV-2 New Guinea C strain; experiment: DENV-2 plaque reduction neutralization test; assay type: cell-based, dengue virus type 2; conditions: for Selectivity index (DENV-2): CC50/IC50, '>' values with absence of cytotoxicity; for IC50: Dengue virus, DENV2, BHK-21, read-out: IC50 against DENV-2
Method in brief: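 DENV-2 New Guinea C was propagated in C6/36 cells (L15, 3% FBS, 28 °C). 2-fold dilutions were made: extract fraction 166.67 to 0.08 μg/mL, flavonoids 500.00 to 15.63 μg/mL. Each was preincubated 1 h with 90 PFU, then adsorbed 1 h at 37 °C on BHK-21 monolayers (RPMI-1640, 10% FBS). Plates had 1% carboxymethylcellulose overlay for 6 d, then crystal violet plaque count. Run in duplicate, with mAb 3H5 as positive control. IC50 came from % plaque reduction curves.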

BHK-21 cells = experiment: MTT cell viability and proliferation assay, BHK-21 cells; assay type: cell-based, baby hamster; conditions: at concentrations tested in PRNT
Method in brief: as §1

| Structure (SMILES) | Cytotoxicity on CCL9.1 cells (CCL9.1 cells) | Duration of inhibition of viral infectivity [1] | IC50 against MHV [1] | MHV inhibition [1] | MIC, anti-MHV activity [1] | Selectivity index (MHV) [1] | IC50 ([1]; Murine coronavirus) [µg/mL] | MIC ([1]; Murine coronavirus, read-out: MIC, anti-MHV activity) [µg/mL] | CC50 (in vitro) [µg/mL] | CC50 at 48 h [2] [µg/mL] | Activity on HSV-1 among flavonoids (HSV-1) | CC50 (CCL9.1 cells; mouse) [µg/mL] | IC50 ([1]; Murine coronavirus, 1 h) [µg/mL] | Selectivity index (DENV-2) [3] | IC50 [3] [µg/mL] | Cytotoxicity to BHK cells (BHK-21 cells) | Antiviral activity against MHV [1] | Anti-DENV-2 activity ([3]; PRNT, 500.00 down to 15.63 μg/mL) |
| --- | --- | --- | --- | --- | --- | --- | --- | --- | --- | --- | --- | --- | --- | --- | --- | --- | --- | --- |
| CN(C)CCCSc1ccccc1NC(=O)/C=C/c1ccccc1 [Cinanserin, cinanserin hydrochloride] | minimal or no cytotoxicity | 2 days | 62.50 µg/mL | no viral inhibition; also recorded: could not inhibit MHV | 62.50 µg/mL and 62.5 µg/mL | >4.00 ^c and >2.00 ^c | 31.2 | 31.2 | – | – | – | – | – | – | – | – | – | – |
| O=c1c(O)c(-c2ccc(O)c(O)c2)oc2cc(O)cc(O)c12 [Quercetin, quercetin] | – | up to 6 d | – | – | – | 0.93 | – | – | 116 (≈ 385 µM) | 155 (≈ 514 µM) | highest activity | 116.52 (≈ 386 µM) | 125 (≈ 414 µM) | 0.88 | 177 (≈ 585 µM) | – | – | – |
| C[C@@H]1O[C@@H](Oc2c(-c3ccc(O)c(O)c3)oc3cc(O)cc(O)c3c2=O)[C@H](O)[C@H](O)[C@H]1O [Quercitrin, quercetin-3-L-rhamnoside] | – | – | NIL | – | – | – | – | – | – | – | – | – | – | >1.07 ^c | 467 (≈ 1040 µM) | did not cause cytotoxicity | did not exhibit antiviral activity | – |
| C[C@@H]1O[C@@H](OC[C@H]2O[C@@H](Oc3c(-c4ccc(O)c(O)c4)oc4cc(O)cc(O)c4c3=O)[C@H](O)[C@@H](O)[C@@H]2O)[C@H](O)[C@H](O)[C@H]1O [Rutin, quercetin-3-rutinoside] | – | – | NIL | – | – | – | – | – | – | – | no effect at all | – | – | – | – | without cytotoxicity | did not exhibit antiviral activity | no anti-DENV-2 activity was detected |
